# PABP polyA inh: blocks human PABP binding to poly(A) RNA. P11940. fluorescence polarization. inhibition, % at 35 µM. 290,000 compounds, 1% hits;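 also: calls also rest on retests at 20 µM and on dose response follow-up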
# PABP1 MLLE inh: inhibitors of microRNA-mediated deadenylation, human PABP1 MLLE binding | P11940 | GST-MLLE / FITC-PAM2 fluorescence polarization | inhibition, % at 20 µM | 360,000 compounds, 0.36% hits; in the data active = inhibition above about 35%, passing the limit was not always enough
# eIF4H FP inh: inhibitors of RNA binding by human eIF4H | Q15056 | 290,000 compounds, 0.94% hits | eIF4H fluorescence polarization binding assay | inhibition, % at 35 µM;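 also: calls also rest on retests at 20 µM and on dose response follow-up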
# MT1-MMP act inh: blocks activation of human MT1-MMP; P50281; HT1080 RFP-PRO-GFP cells, GFP/RFP ratio fluorescence, overnight; percent of plate control window, DMSO zero; GFP/RFP ratio change, % at 20 µM; 360,000 compounds, 0.061% hits; AID 651647;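 active = GFP/RFP ratio change of at least 30% with cell ATP level not reduced by more than half and red fluorescence within 50% of control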
#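 Assay system: HT1080 RFP-PRO-GFP cells. Benchmarks: DMSO vehicle wells and RFP-L50D-GFP reporter cell wells. Times: overnight cell settling, then overnight compound exposure, 37 °C, 5% CO2. Compound: 20 µM single dose, 1% DMSO. Read-out basis: GFP/RFP fluorescence ratio.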
# SKN-1 block: C. elegans SKN-1 inhibition. C. elegans VP596 Pgst-4::GFP/RFP ratio, acrylamide-induced, 24 h. inhibition, % at 21.8 µM. 360,000 compounds, 0.49% hits. AID 624304;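 active = interference check ratio from 0.5 to 1.5 plus GFP to RFP signal ratio inhibition reaching or exceeding a fixed threshold, cut at about 30% in these data, passing the limit was not always enough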
# A number is an active result; i = inactive; ? = inconclusive; nt = not tested or not shown; + = active, no number. Most compounds without a hit are left out; they make up all but 1.7% or so of the library. Unless noted, no rule for the calls is given here.
SMILES,PABP polyA inh,PABP1 MLLE inh,eIF4H FP inh,MT1-MMP act inh,SKN-1 block
CCc1ccc(N2CC(C)Cn3c2nc2c3c(=O)[nH]c(=O)n2C)cc1 (stereo not given),i,i,i,i,i
O=C(O)c1ccc(Cn2cnc3scc(-c4ccccc4)c3c2=O)cc1,i,i,i,i,i
Cc1ccccc1-c1noc(-c2ccc(Cl)cc2)n1,i,i,i,i,i
Cc1ccc(S(=O)(=O)CCSc2cccc(C(=O)O)c2)cc1,i,44,i,i,i
O=C(O)c1ccc2c(c1)C1C=CCC1C(c1ccncc1)N2 (stereo not given),83,i,97,i,i
Cc1ccccc1NS(=O)(=O)c1ccc(C(=O)NCC(c2ccco2)N2CCCCC2)cc1 (stereo not given),nt,i,nt,i,i
CSCCC(NC(=O)c1ccccc1Br)C(=O)N1CCCC(C(F)(F)F)C1 (stereo not given),i,i,i,i,i
CN1/C(=C/C=C(/C#N)C(N)=O)C(C)(C)c2ccccc21,i,i,55,i,i
O=C(Nc1cc(S(=O)(=O)N2CCOCC2)ccc1Cl)c1cc2ccccc2o1,nt,i,nt,i,i
Cc1ccc(-c2nc3cccnc3o2)cc1NC(=O)COc1ccc(C(C)(C)C)cc1,i,i,i,i,43
Cc1c(-n2c(O)c(C3=c4ccccc4=NC3=O)sc2=O)c(=O)n(-c2ccccc2)n1C,i,47,i,i,i
Cc1cccc(C)c1NC(=O)c1cccc(N2C(=O)C3CCC(C)CC3C2=O)c1 (stereo not given),i,i,i,i,i
CCOC(=O)c1c(-c2ccc(C)o2)csc1N,68,i,52,i,i
O=C(O)c1cccc(NC(=S)NC(=O)c2ccncc2)c1,i,44,i,i,i
CCCc1cc(=O)[nH]c(SCC(=O)Nc2nonc2N)n1,i,41,i,i,i
CC1CC1C(=O)OCC(=O)Nc1cccc([N+](=O)[O-])c1 (stereo not given),56,i,?,i,i
Cc1cccn2c(=O)c(C=NCCO)c(NCc3ccco3)nc12,i,i,i,i,i
O=C(COC(=O)c1ccc2c(c1)OCO2)Nc1nc(-c2ccccc2)cs1,61,i,i,i,i
CSC1=N/C(=C\c2ccc(Br)o2)C(=O)S1,16,i,57,i,i
O=C1CCNc2c(Cl)cc(Cl)cc21,i,i,51,i,i
Cc1ccc(-n2c(C(C)n3nc(C)c([N+](=O)[O-])c3C)n[nH]c2=S)cc1 (stereo not given),i,i,+,i,i
CCCNC(=O)N1CCC(c2nc3ccccc3s2)CC1,i,i,i,i,i
CCN=C1S/C(=C\c2ccc(-c3cccc(C(=O)O)c3)o2)C(=O)N1CC,i,i,64.2,i,i
CC(C)C(CCNCc1ccccn1)c1ccc(Cl)cc1 (stereo not given),i,i,i,i,38
COc1ccccc1N1CCN(C(=O)c2ccc3nc(-c4ccco4)c(-c4ccco4)nc3c2)CC1,i,i,i,i,i
SMILES,PABP polyA inh,PABP1 MLLE inh,eIF4H FP inh,MT1-MMP act inh,SKN-1 block
CCOC(=O)C(C)Sc1nnc(Cc2cc(=O)[nH]c(=O)[nH]2)n1-c1ccc(Cl)cc1 (stereo not given),i,45,i,i,i
COCCn1c(SCc2nc3sc(C(=O)OC)c(C)c3c(=O)[nH]2)nc2ccccc21,i,i,i,i,i
Cc1c(C#N)c(O)n(CCO)c(=O)c1N=Nc1ccc(S(N)(=O)=O)cc1,i,i,i,i,i
O=C(O[C@@H](C(=O)O)[C@@H](OC(=O)c1ccccc1)C(=O)O)c1ccccc1,nt,i,nt,i,i
CCc1ccc(NC(=O)COC(=O)Cn2cnc3ccccc32)cc1,nt,i,nt,i,i
CCOC(=O)c1sc2nc(CSc3ccccc3Cl)[nH]c(=O)c2c1C,i,i,i,i,i
COc1ccc(NS(=O)(=O)c2ccc3c(c2)[C@H]2C=CC[C@H]2[C@@H](c2ccc(C(=O)O)cc2)N3)cc1,82,i,97,i,i
O=C(CBr)N1CCc2ccccc2C(c2ccccc2)C1 (stereo not given),i,i,84,i,i
O=C(c1ccc(Cl)cc1)c1cc([N+](=O)[O-])ccc1N1CCOCC1,i,i,i,i,67
CCOc1ccc(OCCSc2nc3ccccc3o2)cc1,i,i,i,i,i
O=C(NC(=S)Nc1nc(-c2ccccc2)cs1)c1cncc(Br)c1,i,45,i,i,i
CC1C2C(C)N(C)C(=O)N(C)C2N(C)C(=O)N1C (stereo not given),i,53,i,i,i
NC(=O)c1sc2nc(-c3cccnc3)ccc2c1N,i,i,i,i,i
CC(C)[C@@H]1Cc2[nH]c(=S)[nH]c(=O)c2[C@H](CCc2ccccc2)O1,nt,nt,nt,i,i
O=c1cc(CN2CCCc3ccccc32)nc2sccn12,i,i,94,i,i
Cc1cc(C(=O)CSc2nnc(-c3ccco3)o2)c(C)n1Cc1ccco1,36,i,65,i,i
CN1/C(=C\C(=O)Nc2ccc(F)cc2)C(C)(C)c2ccccc21,i,i,i,i,i
CC(=O)c1ccc(N2CCN(S(=O)(=O)c3ccc4c5c3CC(=O)N5CC(C)S4)CC2)cc1 (stereo not given),i,i,i,i,i
O=C1/C(=C\c2ccco2)SC(=S)N1Cc1ccccc1,37.6,i,75.8,i,i
O=C(NCCOc1cccc2cccnc12)c1cccs1,52,i,+,i,i
COc1ccc(CN2CCNC(=O)C2CC(=O)N(C)CC2CCOCC2)cc1C (stereo not given),i,i,i,i,i
CCC(C)(C)NC(=O)CN(Cc1ccccc1)C(=O)CCC(=O)Nc1nccs1,i,i,i,i,i
O=C(CN1CCSC1=O)N1CCN(S(=O)(=O)c2ccccc2)CC1,nt,i,nt,i,i
CC(=O)c1ccc(OCCCC(=O)NCCc2ccccc2)cc1,i,i,i,i,i
CCCCn1c(NC(=S)Nc2ccccc2)nc2ccccc21,i,40,i,i,i
SMILES,PABP polyA inh,PABP1 MLLE inh,eIF4H FP inh,MT1-MMP act inh,SKN-1 block
CCOc1cc(S(=O)(=O)NCCCN2CCOCC2)ccc1F,i,i,i,i,i
C=CCOc1cccc(C2/C(=C(\O)c3ccc4c(c3)OCCO4)C(=O)C(=O)N2CCN2CCOCC2)c1 (stereo not given),i,i,i,i,i
COC(=O)c1cc(O)cc(OC)c1Oc1cc(C)cc(O)c1C(=O)O,74,i,90,i,i
CC(OC(=O)c1cc(-c2cccnc2)nc2ccccc12)C(=O)Nc1ccc2ccccc2c1 (stereo not given),i,i,i,i,i
COC(=O)CNC(=O)C1Nc2ccc(OC(F)(F)F)cc2C2C=CCC12 (stereo not given),nt,i,nt,i,i
c1ccc(-c2noc(CSc3nc4ccccc4o3)n2)cc1,i,i,i,i,44
Cc1sc(NC(=S)Nc2ccc(F)cc2)c(C(N)=O)c1C,i,34.8,i,i,i
COc1ccc(C(N)CCc2ccco2)cc1 (stereo not given),24,i,50,i,i
Cc1cc(C)nc(N/N=C/c2ccccc2OCc2ccc(Br)cc2)n1,i,i,i,i,i
Cc1ccc(-c2c(C#N)c(N)nc3c2CCCCC3)o1,85,i,63,i,i

# Bioassay records (PubChem)
